In ChEMBL document CHEMBL3739303, “Targeting the Src Homology 2 (SH2) Domain of Signal Transducer and Activator of Transcription 6 (STAT6) with Cell-Permeable, Phosphatase-Stable Phosphopeptide Mimics Potently Inhibits Tyr641 Phosphorylation and Transcriptional Activity” (J Med Chem, 2015) one finds inhibition data, which are given here for one compound.

Assay [1] has as its target RAC-alpha serine/threonine-protein kinase (Homo sapiens) (UniProt P31749). As to the kind of experiment: Inhibition of EGF-induced AKT phosphorylation at S473 in human MDA-MB-468 cells at 5 uM incubated for 2 hrs followed by stimulation with EGF for 1 hr by Western blot assay. The format is cell-based.
In assay [2] the target is T1, Signal transducer and activator of transcription 6 (Homo sapiens) (UniProt P42226).
T1 sequence (whole entry): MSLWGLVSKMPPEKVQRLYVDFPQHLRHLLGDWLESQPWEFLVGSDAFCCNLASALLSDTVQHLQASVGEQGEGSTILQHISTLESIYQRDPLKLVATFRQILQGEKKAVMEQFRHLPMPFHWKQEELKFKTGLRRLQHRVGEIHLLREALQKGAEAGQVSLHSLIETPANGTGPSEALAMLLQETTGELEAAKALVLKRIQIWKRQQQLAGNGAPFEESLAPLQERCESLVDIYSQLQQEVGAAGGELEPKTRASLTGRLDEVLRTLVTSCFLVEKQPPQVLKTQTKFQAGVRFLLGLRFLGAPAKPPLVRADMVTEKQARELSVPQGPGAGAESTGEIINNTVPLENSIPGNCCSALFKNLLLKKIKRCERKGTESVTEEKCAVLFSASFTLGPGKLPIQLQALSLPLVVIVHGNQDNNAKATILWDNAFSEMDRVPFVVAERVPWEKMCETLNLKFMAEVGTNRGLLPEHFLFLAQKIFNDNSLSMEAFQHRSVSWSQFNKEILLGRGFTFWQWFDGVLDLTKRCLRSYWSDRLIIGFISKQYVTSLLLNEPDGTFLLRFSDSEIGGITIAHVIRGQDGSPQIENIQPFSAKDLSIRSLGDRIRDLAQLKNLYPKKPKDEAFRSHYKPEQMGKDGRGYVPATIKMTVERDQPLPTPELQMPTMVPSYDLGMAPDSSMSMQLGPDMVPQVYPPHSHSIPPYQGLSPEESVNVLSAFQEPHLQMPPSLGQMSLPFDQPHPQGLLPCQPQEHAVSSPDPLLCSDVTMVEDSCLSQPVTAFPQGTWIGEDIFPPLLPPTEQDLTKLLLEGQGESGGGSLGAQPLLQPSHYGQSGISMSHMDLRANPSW
As to the kind of experiment: Inhibition of IL-13-stimulated STAT6 SH2 domain phosphorylation in human Beas-2B cells assessed as inhibition of CCL26 mRNA expression at 100 nM preincubated for 2 hrs followed by stimulation with IL-13 for 24 hrs by RT-PCR analysis relative to control.

The species entered for a further assay is Mus musculus. As to the kind of experiment: Inhibition of IL2-induced STAT5 phosphorylation at Y694 in CD4+ T lymphocytes isolated from C57BL/6J mouse at 0.5 to 5 uM preincubated for 2 hrs followed by activation with plate-bound anti-CD3/anti-CD28 and IL2 for 15 mins by Western blot analysis. The format is cell-based. The method, boiled down: (§1)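 CD4+ T cells from C57BL/6J mice, sorted by AutoMACS; activated 15 min with plate-bound anti-CD3 and/or anti-CD28 with IL-2, IL-6 or IL-4; lysed with protease inhibitors plus 10 mM NaF and 1 mM Na3VO4; Bradford-normalised immunoblots for pSTAT1 (Tyr701), pSTAT5 (Tyr694), pSTAT6 (Tyr641) and total STATs.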

For assay [3], the target named is T2, Signal transducer and activator of transcription 1 (Mus musculus) (UniProt P42225).
T2 sequence (whole entry): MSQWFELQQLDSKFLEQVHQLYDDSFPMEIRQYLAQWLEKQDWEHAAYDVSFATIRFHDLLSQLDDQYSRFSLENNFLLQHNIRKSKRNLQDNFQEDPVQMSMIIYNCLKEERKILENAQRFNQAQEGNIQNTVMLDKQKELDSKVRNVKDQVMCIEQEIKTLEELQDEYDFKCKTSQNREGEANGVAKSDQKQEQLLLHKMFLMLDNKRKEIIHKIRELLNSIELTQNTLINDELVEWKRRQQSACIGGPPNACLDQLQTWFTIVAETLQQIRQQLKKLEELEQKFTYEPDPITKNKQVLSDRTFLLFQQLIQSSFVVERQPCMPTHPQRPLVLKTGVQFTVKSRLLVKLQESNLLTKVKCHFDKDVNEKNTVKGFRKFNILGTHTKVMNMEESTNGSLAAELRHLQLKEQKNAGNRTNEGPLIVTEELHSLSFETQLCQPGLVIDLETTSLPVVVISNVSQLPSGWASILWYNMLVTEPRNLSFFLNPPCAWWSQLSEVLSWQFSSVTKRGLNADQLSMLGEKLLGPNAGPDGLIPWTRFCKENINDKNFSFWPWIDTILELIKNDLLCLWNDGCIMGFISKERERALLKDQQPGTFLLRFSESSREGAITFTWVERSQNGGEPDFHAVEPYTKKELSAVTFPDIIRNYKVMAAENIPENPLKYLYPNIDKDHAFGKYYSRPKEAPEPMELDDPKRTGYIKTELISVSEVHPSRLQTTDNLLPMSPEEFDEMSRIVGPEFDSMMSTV
As to the kind of experiment: Inhibition of IL6-induced STAT1 phosphorylation at Y701 in CD4+ T lymphocytes isolated from C57BL/6J mouse preincubated for 2 hrs followed by activation with plate-bound anti-CD3/anti-CD28 and IL6 for 15 mins by Western blot analysis. The format is cell-based. The method, boiled down: as §1

The target in assay [4] is T1, Signal transducer and activator of transcription 6 (Homo sapiens). As to the kind of experiment: Inhibition of IL4-induced STAT6 phosphorylation in human MDA-MB-468 cells at 0.1 to 5 uM incubated for 2 hrs followed by stimulation with IL4 for 1 hr by Western blot assay. The format is cell-based. The method, boiled down: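 MDA-MB-468 breast cancer cells serum-starved, treated with prodrugs, then IL-4 stimulated; pSTAT6 read by Western blot.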

Active and inactive are the calls of the source. The rule behind the calls is not given here.

Sequence of RAC-alpha serine/threonine-protein kinase (Homo sapiens) (P31749 whole entry): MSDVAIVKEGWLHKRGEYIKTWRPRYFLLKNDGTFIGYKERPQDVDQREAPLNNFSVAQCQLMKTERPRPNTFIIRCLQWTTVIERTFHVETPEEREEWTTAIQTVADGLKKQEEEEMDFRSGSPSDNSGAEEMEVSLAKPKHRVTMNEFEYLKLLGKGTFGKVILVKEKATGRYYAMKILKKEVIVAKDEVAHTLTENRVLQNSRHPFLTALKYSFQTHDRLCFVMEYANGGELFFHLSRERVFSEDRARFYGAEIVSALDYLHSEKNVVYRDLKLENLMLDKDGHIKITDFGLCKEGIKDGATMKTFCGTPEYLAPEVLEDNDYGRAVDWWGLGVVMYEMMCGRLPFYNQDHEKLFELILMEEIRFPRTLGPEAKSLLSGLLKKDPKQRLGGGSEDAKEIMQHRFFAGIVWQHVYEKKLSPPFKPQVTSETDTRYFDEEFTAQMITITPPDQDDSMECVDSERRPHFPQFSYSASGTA

On to `C/C(=C\C(=O)N[C@H](C(=O)N1CCC[C@H]1C(=O)N(C)c1ccccc1)C(C)(C)C)c1ccc(C(F)(F)P(=O)(OCOC(=O)C(C)(C)C)OCOC(=O)C(C)(C)C)cc1`, for which the inhibition entry (in assay [1]; in the assay listed under Mus musculus; in assay [4]) was “Active” throughout. The inhibition in assay [2] is > 50%. In addition, in assay [3], the inhibition result was “inactive”.
